Our source for the GI50 and viability values is ChEMBL document CHEMBL3797032, “Synthesis and in vitro growth inhibitory activity of novel silyl- and trityl-modified nucleosides” (Bioorg Med Chem, 2016).

Series [1] is described as follows: Growth inhibition of human U373 cells assessed as reduction in cell viability incubated for 72 hrs by MTT assay. It is filed as functional, U-373MG ATCC. The note with it: U373 MG. In outline: (§1)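 Glioma cells grown adherent: Hs683 in DMEM + 5–10% FBS, U373 in Earle's MEM + 10% FBS and 1 mM sodium pyruvate; trypan blue viability check before use. Exposed for 72 h to 0.01–100 μM, narciclasine as positive control. MTT read-out with formazan dissolved in DMSO; GI50 is the concentration giving 50% growth reduction versus untreated controls.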
For orientation: Formazan colour is commonly taken as a measure of viable cells.

Series [2] is described as follows: Growth inhibition of human Hs683 cells assessed as reduction in cell viability incubated for 72 hrs by MTT assay. The class given is functional. The note with it: Hs 683, 72 h. In outline: as §1
The nature of series [3]: Growth inhibition of human HL60 cells assessed as cell viability at 100 uM incubated for 24 hrs by MTT assay. The conditions noted are these: HL-60, 24 h, read-out: Activity. It is filed as functional. An outline of the steps: (§2)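 Leukemic lines (HL-60, K562, Jurkat) grown in suspension in RPMI-1640 + 10% heat-inactivated FBS. Colorectal HT-29 and Caco-2 grown adherent in DMEM + 5–10% FBS. Cells kept at 37 °C, 5% CO2, and checked for viability by trypan blue before use. Single final concentration 100 μM for 24 h at 37 °C, camptothecin as positive control. MTT read-out with formazan dissolved in DMSO; viability expressed relative to untreated control set at 100%.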

The subject of the next series is HT-29. As to the kind of experiment: Growth inhibition of human HT-29 cells assessed as cell viability at 100 uM incubated for 24 hrs by MTT assay. The class given is functional. The note with it: HT-29, 24 h, read-out: Activity. An outline of the steps: as §2
Another series has as its system K562. In words: Growth inhibition of human K562 cells assessed as cell viability at 100 uM incubated for 24 hrs by MTT assay. It is filed as functional. The note with it: K562, 24 h, read-out: Activity. An outline of the steps: as §2
Series [4] can be described thus: Growth inhibition of human Caco2 cells assessed as cell viability at 100 uM incubated for 24 hrs by MTT assay. The class given is functional. The conditions noted are these: Caco-2, 24 h, read-out: Activity. In outline:
as §2

A short description of series [5]: Growth inhibition of human WBC cells assessed as cell viability at 100 uM incubated for 24 hrs by MTT assay. It is filed as cell-based. The conditions noted are these: WBC cells (white blood cells), read-out: Activity. An outline of the steps: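 Freshly isolated human peripheral leucocytes from volunteers, exposed at a single final concentration of 100 μM for 24 h, camptothecin as comparator. Viability read by MTT assay with formazan dissolved in DMSO.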

A further series relates to Jurkat. In words: Growth inhibition of human Jurkat cells assessed as cell viability at 100 uM incubated for 24 hrs by MTT assay. The class given is functional. The conditions noted are these: read-out: Activity. An outline of the steps:
as §2

Structures are written as SMILES. Some results are limits rather than exact numbers.

Usually GI50 stands for the concentration at which growth is held to half of that of the control. In the case of `CC(C)(C)[Si](C)(C)OC[C@H]1O[C@@H](n2ccc(=O)[nH]c2=O)[C@H](O)[C@@H]1O`, the concentration for 50% growth inhibition (GI50) in series [1] worked out at 71 µM; in series [2] it was 84 µM.

In the case of `CC(C)(C)[Si](OC[C@H]1O[C@@H](n2cnc3c(N)ncnc32)[C@H](O)[C@@H]1O)(c1ccccc1)c1ccccc1`, the concentration for 50% growth inhibition (GI50) stood at 44 µM in series [1] and 46 µM in series [2]. Besides, the viability at 100 µM was 27.9% in series [3]; over 50% with HT-29; 45.5% in the series with K562; over 50% in series [4]; 18.3% with Jurkat. In addition, the viability at 24 h, 100 µM in series [5] was 59.3%.

For the molecule `COc1ccc(C(OC[C@H]2O[C@@H](n3ccc(=O)n(C(=O)c4ccccc4)c3=O)[C@H](OC(C)=O)[C@@H]2OC(C)=O)(c2ccccc2)c2ccc(OC)cc2)cc1`, the values for the concentration for 50% growth inhibition (GI50) in series [1] and in series [2] were 39 µM and 44 µM, respectively.

Consider `CC(=O)O[C@@H]1[C@H](OC(C)=O)[C@@H](CO[Si](c2ccccc2)(c2ccccc2)C(C)(C)C)O[C@H]1n1ccc(=O)[nH]c1=O`, for which the GI50 was 32 µM in series [1] and 29 µM in series [2]. In addition, the viability at 100 µM is 11.2% in series [3]; over 50% in the series with HT-29; 35.5% with K562; over 50% in series [4]; over 50% in the series on Jurkat. For the same molecule, the viability at 24 h, 100 µM in series [5] came out at 100%.

Take `CC(C)(C)[Si](OC[C@H]1O[C@@H](n2ccc(N)nc2=O)[C@H](O)[C@@H]1O)(c1ccccc1)c1ccccc1`: the GI50 turned out to be 28 µM in series [1] and 40 µM in series [2]. The viability at 100 µM in series [3] stood at 26%; with HT-29, 25.6%; in the series on K562 it was 35.6%; in series [4], 37.2%; in the series with Jurkat, 16%. In addition, the viability at 24 h, 100 µM in series [5] came to 100%.

In the case of `COc1ccc(C(OC[C@H]2O[C@@H](n3ccc(=O)[nH]c3=O)[C@H](O)[C@@H]2O)(c2ccccc2)c2ccc(OC)cc2)cc1`, the GI50 was found to be 40 µM in series [1] and 39 µM in series [2]. The viability at 100 µM in series [3] came to 6.5%; in the series on HT-29, 27.8%; with K562, 8.3%; in series [4], 26.1%; in the series on Jurkat it was 5.2%. Further, the viability at 24 h, 100 µM in series [5] worked out at 82.7%.

Take `CC(=O)O[C@@H]1[C@H](OC(C)=O)[C@@H](CO[Si](c2ccccc2)(c2ccccc2)C(C)(C)C)O[C@H]1n1ccc(=O)n(C(=O)c2ccccc2)c1=O`: the figures for the concentration for 50% growth inhibition (GI50) in series [1] and in series [2] were 26 µM and 35 µM, respectively.

Turning to `Cc1cn([C@@H]2O[C@H](CO[Si](C)(C)C(C)(C)C(C)C)[C@@H](O)[C@H]2O)c(=O)[nH]c1=O`, the GI50 in series [1] is 68 µM; in series [2], 64 µM.

Regarding `CC(C)[Si]1(C(C)C)OC[C@H]2O[C@@H](n3ccc(=O)[nH]c3=O)C(=O)[C@@H]2O[Si](C(C)C)(C(C)C)O1`, the results for the concentration for 50% growth inhibition (GI50) in series [1] and in series [2] were 71 µM and 70 µM, respectively.

With `Cc1cn([C@@H]2O[C@@H]3CO[Si](C(C)C)(C(C)C)O[Si](C(C)C)(C(C)C)O[C@H]3[C@H]2O)c(=O)[nH]c1=O`, the concentration for 50% growth inhibition (GI50) in series [1] was found to be 87 µM; in series [2] it was 91 µM.

Consider `Cc1cn([C@@H]2O[C@H](CO[Si](c3ccccc3)(c3ccccc3)C(C)(C)C)[C@@H](O)[C@H]2O)c(=O)[nH]c1=O`, for which the 50% growth inhibitory concentration (GI50) worked out at 25 µM in series [1] and 27 µM in series [2].

With `CC(C)[Si]1(C(C)C)OC[C@H]2O[C@@H](n3ccc(=O)[nH]c3=O)[C@H](O)[C@@H]2O[Si](C(C)C)(C(C)C)O1`, the 50% growth inhibitory concentration (GI50) in series [1] worked out at 81 µM; in series [2], 83 µM.

Turning to `COc1ccc(C(OC[C@H]2O[C@@H](n3ccc(=O)[nH]c3=O)[C@H](OC(C)=O)[C@@H]2OC(C)=O)(c2ccccc2)c2ccc(OC)cc2)cc1`, the GI50 in series [1] was 40 µM; in series [2], 28 µM. The viability at 100 µM (in series [3]; in the series on HT-29; with K562; in series [4]; in the series with Jurkat) was over 50% throughout. Also, the viability at 24 h, 100 µM in series [5] came out at 100%.

As for `CC(C)C(C)(C)[Si](C)(C)OC[C@H]1O[C@@H](n2ccc(=O)[nH]c2=O)[C@H](O)[C@@H]1O`, the GI50 in series [1] and in series [2] was over 100 µM each time.

`CC(C)(C)[Si](OC[C@H]1O[C@@H](n2ccc(=O)[nH]c2=O)[C@H](O)[C@@H]1O)(c1ccccc1)c1ccccc1`: the GI50 in series [1] worked out at 36 µM; in series [2], 35 µM. In addition, the viability at 100 µM came to 5.6% in series [3]; 29.4% in the series on HT-29; 9.4% in the series on K562; 37.4% in series [4]; 6.3% in the series on Jurkat. The viability at 24 h, 100 µM in series [5] worked out at 61.5%.

Regarding `Cc1cn([C@@H]2O[C@H](CO[Si](C)(C)C(C)(C)C)[C@@H](O)[C@H]2O)c(=O)[nH]c1=O`, the GI50 in series [1] was over 100 µM; in series [2], 77 µM.

For the molecule `CC(C)[Si]1(C(C)C)OC[C@H]2O[C@@H](n3ccc(=O)n(C(=O)c4ccccc4)c3=O)[C@H](O)[C@@H]2O[Si](C(C)C)(C(C)C)O1`, the GI50 in series [1] and in series [2] was 29 µM each time.

For the molecule `CC[C@@]1(O)C(=O)OCc2c1cc1n(c2=O)Cc2cc3ccccc3nc2-1` [CAMPTOTHECIN], the viability at 100 µM in series [3] stood at 23.4%; in the series with HT-29 it was 11.4%; in the series with K562, 39.6%; in series [4] it was 12.8%; in the series on Jurkat, 8.9%. Further, the viability at 24 h, 100 µM in series [5] was found to be 34.6%.

As to `O=C1N[C@@H]2C(=C[C@H](O)[C@@H](O)[C@H]2O)c2cc3c(c(O)c21)OCO3` [NARCICLASINE], the GI50 in series [1] was 0.029 µM; in series [2], 0.04 µM.
